Source: PMC5696082 (Analytical biochemistry, 2017)

Assays:
[1] = target: T1, hCE1 (Homo sapiens, UniProt P23141); assay: Specific activity of hCE1 towards substrates; assay type: biochemical
T1 sequence (P23141 18-567): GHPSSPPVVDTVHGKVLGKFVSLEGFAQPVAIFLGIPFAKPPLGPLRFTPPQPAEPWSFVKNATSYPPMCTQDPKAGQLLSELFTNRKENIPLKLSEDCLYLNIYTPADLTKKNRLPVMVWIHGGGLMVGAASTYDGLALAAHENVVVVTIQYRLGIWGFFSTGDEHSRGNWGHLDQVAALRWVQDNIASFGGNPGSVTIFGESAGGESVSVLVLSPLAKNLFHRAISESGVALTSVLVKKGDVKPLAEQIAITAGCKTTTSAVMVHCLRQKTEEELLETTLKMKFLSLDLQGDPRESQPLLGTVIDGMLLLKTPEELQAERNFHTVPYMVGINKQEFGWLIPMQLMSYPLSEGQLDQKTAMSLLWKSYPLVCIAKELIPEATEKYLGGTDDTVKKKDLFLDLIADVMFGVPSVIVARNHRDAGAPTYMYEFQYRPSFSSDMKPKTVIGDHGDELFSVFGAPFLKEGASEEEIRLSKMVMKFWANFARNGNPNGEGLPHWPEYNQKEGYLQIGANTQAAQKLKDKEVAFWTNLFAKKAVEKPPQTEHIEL
Outline: (§1)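 Enzymes expressed in baculovirus-infected High Five cells: hCE1 CHAPS-solubilised from the 100,000 g pellet, then DEAE-purified; hCE2/hCE3 crude soluble fraction; FAAH crude insoluble fraction. Substrate added to 50 µM final in 100 mM sodium phosphate pH 8.0, 0.1 mg/mL BSA, 1% DMSO. Fluorescence read every 30 s for ≥10 min at 37°C. Rates corrected for estimated purity: hCE1 25%, hCE2 4%, hCE3 3.5% (3% in footnotes), FAAH 6.9%. Triplicates.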

[2] = target: T2, hCE2 (Homo sapiens, UniProt O00748); assay: Specific activity of hCE2 towards substrates; assay type: biochemical
T2 sequence (O00748 27-559): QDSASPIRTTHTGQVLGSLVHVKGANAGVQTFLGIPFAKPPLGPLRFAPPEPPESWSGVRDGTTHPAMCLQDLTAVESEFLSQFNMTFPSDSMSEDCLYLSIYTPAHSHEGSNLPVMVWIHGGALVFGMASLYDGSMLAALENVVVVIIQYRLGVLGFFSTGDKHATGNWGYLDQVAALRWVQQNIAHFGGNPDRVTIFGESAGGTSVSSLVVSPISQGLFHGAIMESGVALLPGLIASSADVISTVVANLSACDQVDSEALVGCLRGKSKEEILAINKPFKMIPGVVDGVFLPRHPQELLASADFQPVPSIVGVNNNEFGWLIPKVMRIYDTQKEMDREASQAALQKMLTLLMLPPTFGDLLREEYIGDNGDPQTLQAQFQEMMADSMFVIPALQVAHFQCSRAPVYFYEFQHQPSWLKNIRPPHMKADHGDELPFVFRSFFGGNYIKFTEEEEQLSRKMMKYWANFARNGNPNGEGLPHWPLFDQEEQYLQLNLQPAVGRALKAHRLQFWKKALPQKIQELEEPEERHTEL
Outline: as §1

[3] = target: T3, FAAH (Homo sapiens, UniProt O00519); assay: Specific activity of FAAH towards substrates; assay type: biochemical
T3 sequence (O00519 1-579): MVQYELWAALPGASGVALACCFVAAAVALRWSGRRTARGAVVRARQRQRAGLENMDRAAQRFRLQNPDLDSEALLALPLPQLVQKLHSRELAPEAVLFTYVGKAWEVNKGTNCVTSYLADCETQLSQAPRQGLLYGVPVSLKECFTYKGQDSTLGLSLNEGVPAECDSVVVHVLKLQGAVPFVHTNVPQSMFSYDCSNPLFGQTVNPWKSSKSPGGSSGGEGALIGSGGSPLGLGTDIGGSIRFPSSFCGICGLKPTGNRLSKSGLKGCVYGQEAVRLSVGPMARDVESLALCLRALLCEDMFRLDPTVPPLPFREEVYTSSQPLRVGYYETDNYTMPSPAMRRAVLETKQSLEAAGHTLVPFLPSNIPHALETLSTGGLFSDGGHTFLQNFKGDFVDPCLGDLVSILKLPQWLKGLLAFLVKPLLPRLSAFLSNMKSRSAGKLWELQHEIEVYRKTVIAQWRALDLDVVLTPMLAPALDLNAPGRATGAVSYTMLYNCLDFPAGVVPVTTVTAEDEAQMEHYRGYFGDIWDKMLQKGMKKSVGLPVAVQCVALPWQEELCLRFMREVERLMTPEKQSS
Outline: as §1

[4] = target: T1, hCE1; assay: Kinetic properties; assay type: biochemical
[5] = target: T2, hCE2; assay: Kinetic properties; assay type: biochemical
[6] = target: T1, hCE1; assay: Limit of detection and quantification for hCE1 using partially purified enzyme; assay type: biochemical; settings: for LOD for hCE1: S/N > 3; for LOD for hCE1 / LOQ for hCE1: [S] = 50 µM; for LOQ for hCE1: S/N > 9
Outline: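 Partially purified recombinant hCE1, without any matrix, diluted into wells with substrate at 50 µM. Assay run in 100 mM sodium phosphate, pH 8, 0.1 mg/mL BSA, 1% DMSO, at 37°C. S/N taken as mean signal of enzyme wells over the SD of […], quadruplicates in one experiment. LOD set as the lowest level with S/N > 3; LOQ as S/N > 9.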

[7] = Background hydrolysis of substrates in phosphate buffer; assay type: physicochemical
[8] = system: Intestine S9; assay: Substrate hydrolysis by pooled tissue S9, intestine; assay type: biochemical, human
Outline: (§2)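 Commercial pooled human tissue S9 fraction added to substrate at 50 µM final in 100 mM sodium phosphate, pH 8.0, 0.1 mg/mL BSA. Fluorescence monitored every 30 s for at least 10 min at 37°C. Specific activity given as the mean of triplicates in one experiment, or mean ± standard deviation of 3 independent experiments run in triplicate.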

[9] = system: Kidney S9; assay: Substrate hydrolysis by pooled tissue S9, kidney; assay type: biochemical, human
Outline: as §2

[10] = system: Liver S9; assay: Substrate hydrolysis by pooled tissue S9, liver; assay type: biochemical, human
Outline: as §2

[11] = system: Lung S9; assay: Substrate hydrolysis by pooled tissue S9, lung; assay type: biochemical, human
Outline: as §2

[12] = Kinetic mode (30 s intervals for 30 minutes)

Turnover by hCE1, times lower than CMNA [1]: 10 times
Preference of hCE1 over the other esterases tested ([1]; 13 other esterases / serine hydrolases): ≥ 10 fold
Hydrolysis Specific Activity ([1]; Table 6, hCE1): 370 ± 27 pmol/min/µg
Selectivity of hCE1 turnover compared to hCE2 [2]: 40- to 50 fold
hCE2 Specific activity ([2]; Table 3, [S] = 50 µM, 37°C, pH 8, estimated 4% purity): 13 pmol/min/µg
Hydrolysis Specific Activity ([2]; Table 6, hCE2): 6.4 ± 0.7 pmol/min/µg
Selectivity of hCE1 over FAAH (turnover) [3]: 10 fold
Catalytic efficiency of hCE1, fold lower than that of CMNA [4]: approximately 16 fold
Vmax with hCE1, fold lower than CMNA [4]: 3 fold
Vmax, fold higher with hCE1 than hCE2 [4]: 120 fold
KM for hCE2, fold lower than that of hCE1 [5]: 3 fold
Time over which hCE1 hydrolysis remained linear [6]: at least 24 hours
LOD for hCE1 ([6]; Endpoint mode 1 hour): 0.06 ng
LOQ for hCE1 ([6]; Endpoint mode 1 hour): 2.0 ng
LOD for hCE1 ([6]; Endpoint mode 4 hours): 0.03 ng
LOQ for hCE1 ([6]; Endpoint mode 4 hours): 0.12 ng
LOD for hCE1 ([6]; Endpoint mode 24 hours): 0.008 ng
LOQ for hCE1 ([6]; Endpoint mode 24 hours): 0.03 ng
LOD for hCE1 [6, 12]: 3.9 ng
LOQ for hCE1 [6, 12]: 16 ng
Limit of quantification for hCE1, fold higher than CMNA ([6]; kinetic mode, short time (<30 minutes)): 4 fold
Background hydrolysis, fold lower than CMNA ([7]; phosphate buffer): 200 fold
Rate of background hydrolysis ([7]; phosphate buffer 100 mM, pH 8, 0.1 mg/mL BSA): 0.1 pmol/min
SMILES: CCCCC(C)CCC(=O)Nc1ccc(OC)nc1C (stereo not drawn) [4-MOMMP, N-(6-methoxy-2-methylpyridin-3-yl)-4-methyloctanamide]
Hydrolysis Specific Activity [8]: <0.05 pmol/min/µg
Hydrolysis Specific Activity [9]: <0.05 pmol/min/µg
Hydrolysis Specific Activity [10]: 5.5 ± 0.4 pmol/min/µg
Hydrolysis Specific Activity [11]: 0.20 ± 0.02 pmol/min/µg
